# Assay outcomes deposited in PubChem by several laboratories.
# RGS4 pot = potentiators or activators of RGS4; B-score at 10 µM; HEK293 M3R/inducible RGS4, carbachol calcium flux Fluo4; hits give low values; 0.92% of 310,000 active;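 active = B-score of the integrated calcium signal more than 4 SD below the library mean, with starting fluorescence not abnormally high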;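 note: negative B-score means reduced calcium response which marks RGS4 activation or potentiation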
#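 System: HEK293 FlpIn-TREx cells, stable M3R, doxycycline-inducible RGS4. Timing: overnight RGS4 induction, 30 min dye load 37 °C, 20 min compound RT. Also added: carbachol, ECmax concentration. Measured by: Fluo4 fluorescence kinetic imaging of calcium. Evaluation: integrated calcium ratio converted to B score.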
# RGS4 inh = human RGS4 inhibition; HEK293 M3R/RGS4 inducible, Fluo-4 calcium flux; hits give high values; triggered by carbachol at its EC20; B-score at 10 µM; 0.45% of 310,000 active; AID 463165;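 active = B-score, a plate-corrected calcium signal, over three deviations above library mean, with baseline fluorescence within five deviations of library mean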;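 note: RGS4 expression induced by doxycycline in cells with stable M3 receptor; B-score is computed from the integrated fluorescence ratio over baseline after carbachol; higher B-score means a larger calcium signal and so more RGS4 inhibition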
# Target sequence (P49798 whole entry, looked up): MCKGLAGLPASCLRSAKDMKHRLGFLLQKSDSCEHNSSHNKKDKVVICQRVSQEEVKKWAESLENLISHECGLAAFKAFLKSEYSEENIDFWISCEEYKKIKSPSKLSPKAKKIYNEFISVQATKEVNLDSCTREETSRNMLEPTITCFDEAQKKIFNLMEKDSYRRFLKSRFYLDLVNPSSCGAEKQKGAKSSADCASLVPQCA
# MrgX1 ag = human MrgX1 receptor agonism, primary screen | Q96LB2 | MrgX1-HEK293 cells, Fluo-4 calcium fluorescence, agonist mode; hits give high values | B-score at 10 µM | 0.44% of 310,000 active | AID 588627;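 active = calcium response B-score plate-corrected fluorescence ratio at least 3 library SD, with starting fluorescence B-score inside 5 SD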
# Target sequence (Q96LB2 whole entry, looked up): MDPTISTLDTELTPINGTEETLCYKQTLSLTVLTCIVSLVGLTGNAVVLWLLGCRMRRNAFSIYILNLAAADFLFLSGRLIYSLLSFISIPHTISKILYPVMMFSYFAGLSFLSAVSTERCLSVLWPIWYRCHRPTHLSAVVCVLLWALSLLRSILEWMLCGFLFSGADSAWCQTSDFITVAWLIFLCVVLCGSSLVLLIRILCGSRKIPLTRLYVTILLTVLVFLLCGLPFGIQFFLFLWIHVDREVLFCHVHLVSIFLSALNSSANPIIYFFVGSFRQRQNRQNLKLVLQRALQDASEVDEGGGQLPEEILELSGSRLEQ
#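 Material: MrgX1-expressing HEK293 cells / Dosing: compound as first of three additions / Incubation: overnight seeding, then 1 h dark dye loading / Signal: Fluo-4 NW calcium fluorescence / Evaluation: B-scored fluorescence response ratio / Benchmarks: positive and negative control wells on each plate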
# MrgX1 antagonist = human MrgX1 receptor antagonism, primary screen; Q96LB2; 1.3% of 310,000 active; B-score at 10 µM; MRGX1-HEK293 calcium flux, Fluo-4, BAM8-22 antagonism; hits give low values;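 active = calcium-response B-score plate-corrected more than 3 library SD below zero, starting fluorescence within 5 deviations, no agonist response on first addition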;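 note: peak minus trough fluorescence over baseline after final BAM8-22 challenge near maximal dose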
# PHOSPHO1 block = blocks human PHOSPHO1 phosphatase activity; recombinant PHOSPHO1, absorbance phosphatase assay; inhibition, % at 13.3 µM; 1.1% of 290,000 active; in the data active = inhibition above about 60%
# MrgX1 PAM = human MrgX1 positive allosteric modulation, primary screen; B-score at 10 µM; Q96LB2; 0.63% of 310,000 active; MrgX1-HEK293, Fluo-4 calcium flux, FDSS; hits give high values;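 active = plate-corrected calcium response at least 3 library SD above typical, normal starting fluorescence, not activating the receptor alone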;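 note: compound read alongside a low EC10 to EC30 dose of BAM8-22 agonist; peak minus trough fluorescence over baseline measured at the second addition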
# MrgX1 ant reconf = human MrgX1 receptor antagonism, re-confirmation screen | AID 602420 | shares compounds with MrgX1 antagonist | 19% of 2,300 active | MrgX1-HEK293, BAM8-22 calcium flux, Fluo-4; hits give low values | remaining BAM8-22 calcium response % of control (hits give low values), % at 10 µM;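 active = remaining agonist calcium response no higher than 100% minus 3 SD of agonist-only control wells, with starting fluorescence near control levels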;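 note: agonist BAM8-22 given at a near maximal EC90 to ECmax level; peak minus minimum fluorescence divided by baseline after agonist addition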
# HEK293 Ca flux = activity in parental HEK293 cells lacking MrgX1. fluorescence ratio F(max-min)/F0 at 10 µM. 2% of 4,000 active. shares compounds with MrgX1 antagonist. Fluo-4 calcium fluorescence, FDSS;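 active = duplicate-averaged calcium fluorescence ratio at least three times the standard deviation of buffer wells, a nonspecific response in parental cells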
# HEK293 Ca counter = activity in parental HEK293 cells without MrgX1; shares compounds with MrgX1 antagonist; parental HEK293 calcium flux, Fluo-4 fluorescence ratio; hits give high values; fluorescence ratio F(max-min)/F0 at 10 µM; 0.4% of 4,000 active;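 active = calcium fluorescence ratio, averaged over duplicates, at least 3 SD of the buffer-well ratio, meaning a nonspecific response in receptor-free cells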;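 note: untransfected parental HEK293 lacking MrgX1 used as counterscreen for MrgX1 allosteric activators; fluorescence change taken during the second addition on a kinetic imager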
# HEK293 Ca cntr2 = activity in parental HEK293 cells lacking MrgX1 receptor; shares compounds with MrgX1 antagonist; Fluo-4 calcium fluorescence (FDSS); hits give high values; fluorescence ratio F(max-min)/F0 at 10 µM; 8.7% of 4,000 active; AID 624115;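 active = calcium fluorescence ratio at least three times the spread of buffer wells, meaning a non-specific response in parental cells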
# Active calls of the source: *; i = inactive; nt = not tested or not shown. This is a sample that favours compounds with a hit; in the whole collection about 4.5% have one here.
SMILES,RGS4 pot,RGS4 inh,MrgX1 ag,MrgX1 antagonist,PHOSPHO1 block,MrgX1 PAM,MrgX1 ant reconf,HEK293 Ca flux,HEK293 Ca counter,HEK293 Ca cntr2
Cc1ccc(S(=O)(=O)N2CCCC2CNC(=O)C(=O)NCc2ccccn2)cc1 (stereo not drawn),i,i,i,-7.1*,nt,i,i,i,i,i
COc1ccc(CNc2nc3nc(C)c(Cl)c(=O)n3[nH]2)cc1OC,i,i,i,-5.9*,-12,i,i,i,i,i
COc1cccc(C(C(=O)Nc2ccc(F)cc2)N(C(=O)Cn2nnc3ccccc32)C2CC2)c1 (stereo not drawn),i,i,i,i,40,i,nt,nt,nt,nt
O=C(O)CNS(=O)(=O)c1ccc(C2CCCCC2)cc1,i,i,i,i,25,i,nt,nt,nt,nt
COc1ccc(-c2cc(C(=O)N3CCN(C(c4ccccc4)c4ccccc4)CC3)no2)cc1OC,i,i,i,-5.3*,18,i,i,i,i,i
CCOC(=O)N1CCN(c2c(Nc3ccc4c(c3)OCCO4)c(=O)c2=O)CC1,i,i,i,-6.8*,4,i,i,i,i,i
O=C(Cc1ccc2c(c1)OCCO2)N1CCN(S(=O)(=O)c2cccc(C(F)(F)F)c2)CC1,i,i,i,i,-1,i,nt,nt,nt,nt
CCC(C)(C(=O)NC1CCCC1)N(C(=O)c1ccccn1)c1ccccc1 (stereo not drawn),i,i,i,-8*,32,i,i,i,i,i
CC(NC(=S)NC1CCCCC1)c1ccc(C(C)(C)C)cc1 (stereo not drawn),i,i,i,-6.8*,28,i,51%*,i,i,i
Cc1ccccc1CSCCNS(C)(=O)=O,i,i,i,-5.3*,7,i,i,i,i,i
CCn1c(CSc2nc(C)cs2)nc2cc(S(=O)(=O)N(C)C)ccc21,i,i,i,-4.6*,0,i,i,i,i,i
Cc1ccccc1OCCCN1CCCC1,i,i,i,-7.2*,44,i,i,i,i,i
O=C(c1ccc2c(=O)n3c(nc2c1)CCCCC3)N1CCN(c2ccc(Cl)cc2)CC1,i,i,i,i,39,i,nt,nt,nt,nt
NC1=NC[C@@H](Cc2ccc(O)cc2)N1CCc1cccc2ccccc12,i,i,i,i,-13,i,nt,nt,nt,nt
COc1cc(OC)c(/C=N/n2c(C)nnc2C)c(OC)c1,i,i,i,-4.8*,-14,i,i,i,i,i
Cc1ccc(NC(=O)CSc2nnc(C)n2-c2ccccc2)cc1,i,i,i,i,3,i,nt,nt,nt,nt
COc1ccc(NC(=O)CN2C(=O)NC(C)(c3ccc(C)cc3)C2=O)c([N+](=O)[O-])c1 (stereo not drawn),i,i,i,i,35,i,nt,nt,nt,nt
CC(C)Oc1ccc2c(c1)OC(c1ccccc1)(C(F)(F)F)NC2=O (stereo not drawn),i,i,i,-5.8*,9,i,i,i,i,i
CNc1nc(Cl)c(SC)c(N2CCOCC2)n1,i,i,i,i,4,i,nt,nt,nt,nt
COC(=O)c1ccccc1NC(=O)c1cc2sccc2n1C,i,i,i,-7.3*,-47,i,85%*,i,i,i
CN(C(=O)c1cccs1)c1ccccc1C(=O)O,i,i,i,-5.7*,29,i,i,i,i,i
S=C(Nc1cccc2ccccc12)NC1CCCCC1,i,i,i,-5.4*,-70,i,i,i,i,i
O=C(Nc1ccc(Br)cc1)c1ccc(F)c(S(=O)(=O)NCc2cccs2)c1,i,i,i,-5.3*,-6,i,i,i,i,47*
CCOC(=O)CNC(=O)N(CCOC)CC1CCCN(C2Cc3ccccc3C2)C1 (stereo not drawn),i,i,i,i,nt,i,nt,nt,nt,nt
CC(Sc1nc(N)c(NC(=O)c2ccc(Br)o2)c(=O)[nH]1)C(=O)O (stereo not drawn),i,i,i,i,31,i,nt,nt,nt,nt
SMILES,RGS4 pot,RGS4 inh,MrgX1 ag,MrgX1 antagonist,PHOSPHO1 block,MrgX1 PAM,MrgX1 ant reconf,HEK293 Ca flux,HEK293 Ca counter,HEK293 Ca cntr2
CCCC(=O)Nc1nc(-c2ccc(OC)cc2)cs1,i,i,i,i,18,i,nt,nt,nt,nt
CCNc1nc(NCC)n2c(SCC(=O)Nc3ccccc3Cl)nnc2n1,i,i,i,-8.6*,nt,i,i,i,i,i
Nc1cc(=O)[nH]c(SCC(=O)Nc2cccc(Cl)c2)n1,i,i,i,i,-1,i,nt,nt,nt,nt
O=C(CSc1ccccn1)Nc1ccc(Br)cn1,i,i,i,-5.3*,14,i,i,i,i,i
O=C(NCc1nnc2c(C(F)(F)F)cc(Cl)cn12)c1cccs1,i,i,i,i,-30,i,nt,nt,nt,nt
Cc1nc2ccccc2c(=O)n1NC(=O)c1c(O)c2ccccc2n(C)c1=O,nt,nt,nt,nt,-12,nt,nt,nt,nt,nt
COc1ccc(NC(=O)Cn2c(=O)n(-c3ccc(CC(=O)NCc4ccco4)cc3)c(=O)c3ccccc32)cc1,i,i,i,i,16,i,nt,nt,nt,nt
CC(=O)c1c(C)[nH]c(=S)c(C#N)c1-c1ccc(Cl)cc1,i,i,i,i,32,i,nt,nt,nt,nt
Cc1ccc(NC(=O)c2ccccc2-c2ccccc2C(=O)O)cc1,i,i,i,-6.6*,23,i,i,i,i,i
Cc1ccc(NC(=S)N2CCN(Cc3ccccc3)CC2)c(C)c1,i,i,i,i,-9,i,nt,nt,nt,nt
N#CC1(NC(=O)CN2CCN(S(=O)(=O)c3ccccc3F)CC2)CCCC1,i,i,i,-4.9*,33,i,i,i,i,i
Cc1ccc(C(=O)Nc2ccccc2Cl)cc1,i,i,i,i,-3,i,nt,nt,nt,nt
CCN(CC)S(=O)(=O)c1ccc(OC(C)C)nc1,i,i,i,-5.9*,-8,i,i,i,i,i
